Test results published in ChEMBL document CHEMBL4038269, “Design, synthesis and evaluation of novel feruloyl-donepezil hybrids as potential multitarget drugs for the treatment of Alzheimer's disease” (Eur J Med Chem, 2017).
pEC50, pIC50, pKi: −log10 of the molar value. Activity calls are given as the source filed them.

Assays:
[1] = tested on: Mus musculus; experiment: Antinociceptive activity in carrageenan-induced Swiss mouse model of mechanical hyperalgesia at 100 umol/kg, po pretreated for 1 hr followed by carrageenan challenge measured at 3 hrs post dose by Von Frey filament assay; type: functional, organism-based
How it was run: (§1)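 Male Swiss mice (n=8) dosed orally with 100 µmol/kg or vehicle 1 h before intraplantar carrageenan (100 µg/paw). Mechanical threshold measured by up-and-down Von Frey method after 60 min acclimation on a wire screen. Started at 0.4 g filament, ≥6 trials at 10 s intervals, about 4 s per application. Reported as mean threshold in grams ± SEM.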

[2] = tested on: Mus musculus; experiment: Antiinflammatory activity in formalin-induced nociception Swiss mouse model assessed as reduction in time spent licking formalin injected hind paw during neurogenic phase at 100 umol/kg, po pretreated for 1 hr followed by formalin challenge measured up to 5 mins; type: functional, organism-based
How it was run: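 Male Swiss mice (22-28 g), n=8 per group, given oral vehicle (saline + DMSO 2%) or 100 µmol/kg 1 h before formalin (5% in 0.9% saline, 20 µl) into the right hind paw sub-plantar region. Morphine 39 µmol/kg i.p. was given 30 min before. Paw-licking time recorded at 0–5 min (neurogenic phase) and 20–30 min (inflammatory phase).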

[3] = tested on: Mus musculus; experiment: Anti-inflammatory activity in Swiss mouse assessed as reduction in carrageenan-induced paw edema at 100 umol/kg, po pretreated for 1 hr followed by carrageenan challenge after 3 hrs by plethysmometer; type: functional, organism-based
How it was run: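 Adult male Swiss mice (22-28 g), fasted overnight, given vehicle (DMSO 2% in sterile saline) or 100 µmol/kg orally 1 h before intraplantar carrageenan. Methods give 400 µg/20 µl and n=10 per group; figure legend gives 100 µg/paw and n=8. Right hind paw volume read by plethysmometer at 1, 3 and 5 h. Reported as change in µL from basal volume, mean ± SEM.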

[4] = biological target: T1, Acetylcholinesterase (Electrophorus electricus, UniProt O42275); experiment: Inhibition of Electrophorus electricus AChE using acetylthiocholine iodide as substrate pretreated for 10 mins followed by substrate addition measured at 12 secs interval for 5 mins by Ellman's method
[5] = Selectivity ratio of IC50 for equine serum BuChE to IC50 Electrophorus electricus AChE
[6] = biological target: T1, Acetylcholinesterase; experiment: Non-competitive inhibition of Electrophorus electricus AChE using acetylthiocholine iodide as substrate pretreated for 10 mins followed by substrate addition measured at 12 secs interval for 5 mins by Ellman's method
[7] = Antioxidant activity assessed as DPPH radical scavenging activity measured after 30 mins; type: functional
How it was run: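 DPPH scavenging: compound at 12.5, 25, 50 and 100 µM in ethanol (4 mL) mixed with 1 mL of 0.5 mM DPPH in ethanol. Shaken 30 min at room temperature, absorbance read at 517 nm. % inhibition = (A control − A sample)/A control × 100. Run in triplicate; EC50 obtained by linear regression of mean values.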

[8] = Metal chelating activity assessed as absorption maximum for compound-Cu2+ complex formation at 75 uM after 30 mins by UV-Vis spectrophotometric method (reference value: 237.2 nanometer); type: functional
How it was run: (§2)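 UV-Vis spectra in ethanol of compound at 75 µM alone or after 30 min incubation with CuSO4, FeSO4, FeCl3 or ZnCl2 (150 µM). Absorption maxima recorded.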

[9] = Metal chelating activity assessed as absorption maximum for compound-Fe2+ complex formation at 75 uM after 30 mins by UV-Vis spectrophotometric method (reference value: 237.2 nanometer); type: functional; how it was run: as §2
[10] = Metal chelating activity assessed as compound-Fe3+ complex formation at 75 uM after 30 mins by UV-Vis spectrophotometric method; type: functional; how it was run: as §2
[11] = tested on: SH-SY5Y; experiment: Iron chelating activity in human SH-SY5Y cells assessed as reduction in FeSO4/H2O2-induced reactive oxygen species formation at 10 to 20 uM after 30 mins by DCFH-DA probe based fluorescence assay; type: functional, cell-based
How it was run: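 SH-SY5Y cells seeded at 3 x 10^4 cells/well and preloaded with DCFH-DA (10 µg/mL, 30 min, room temperature). Then given compound (5, 10, 20 µM) with FeSO4/H2O2 or CuSO4/H2O2 for 30 min; metal 25 µM and H2O2 100 µM per figure legend. Fluorescence read at ex 485/em 535 nm, arbitrary units. Mean ± SD of three experiments.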

[12] = tested on: SH-SY5Y; experiment: Antioxidant activity in human SH-SY5Y cells assessed as increase in GSH level at 20 uM after 24 hrs by MCB probe based assay relative to control; type: functional
How it was run: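 SH-SY5Y cells (DMEM, 10% FBS, 37 °C, 5% CO2) seeded at 2 x 10^4 cells/well and grown 24 h. Treated with 20 µM compound for 3-24 h. Then 50 µM monochlorobimane in PBS for 30 min at 37 °C. GSH fluorescence read at ex 360/em 465 nm, as % of control cells. Mean ± SD of three independent experiments.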

[13] = tested on: SH-SY5Y; experiment: Neuroprotective activity in human SH-SY5Y cells assessed as reduction in amyloid beta (1 to 42)-induced reactive oxygen species formation at 20 uM after 3 hrs by DHE probe based fluorescence microscopic method; type: functional, cell-based
How it was run: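 SH-SY5Y cells on 8-well slides (1x10^4/well, 24 h) treated 3 h with compound (20 µM) and Aβ1-42 oligomers (10 µM) at 37 °C. Stained with dihydroethidium (10 µM, 30 min, dark), then 1 h in serum-free DMEM. Fluorescence imaged by microscopy; four random fields of 50–100 cells quantified in arbitrary units.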

[14] = tested on: SH-SY5Y; experiment: Neuroprotective activity in human SH-SY5Y cells assessed as reduction in amyloid beta (1 to 42)-induced late neuronal death at 20 uM after 24 hrs by propidium iodide staining based fluorescence microscopic method; type: functional, cell-based
How it was run: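 SH-SY5Y cells at 5×10^3 cells/well, grown 24 h, then compound (20 µM) with Aβ1-42 oligomers for 24 h at 37 °C; oligomers 10 µM in methods, 20 µM in legend. Stained with propidium iodide (25 µg/mL in PBS) for 10 min. Four random fields of 50–100 cells scored by fluorescence microscopy; dead cells % = PI-positive/total × 100.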

[15] = tested on: Mus musculus; experiment: In vivo inhibition of COX-1 activity in carrageenan-induced Swiss mouse serum at 100 umol/kg, po pretreated for 1 hr followed by carrageenan challenge after 3 hrs by ELISA relative to control; type: functional
How it was run: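 Male Swiss mice given oral drug (100 µmol/kg) or vehicle 1 h before intraplantar carrageenan (legend: 400 µg/paw). At 3 h, animals anaesthetised with chloral hydrate and cardiac blood taken. Serum separated (1500 rpm, 20 min) and frozen at -70 °C. COX-1, COX-2 and 5-LOX measured by specific sandwich ELISA at 450 nm. Expressed as % enzymatic activity, mean ± SEM, n=8.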

[16] = tested on: Mus musculus; experiment: Neurotoxicity in Swiss mouse assessed as induction of motor impairment at 100 umol/kg, po measured after 1 hr by open filed test; type: toxicity, organism-based; details: in vivo
How it was run: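 Male Swiss mice (n=8) given vehicle or compound orally 1 h before open-field test. Crossings of the central four and peripheral 12 squares counted separately.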

[17] = tested on: Mus musculus; experiment: Antinociceptive activity in carrageenan-induced Swiss mouse model of mechanical hyperalgesia at 100 umol/kg, po pretreated for 1 hr followed by carrageenan challenge measured at 3 hrs to 7 hrs post dose by Von Frey filament assay; type: functional, organism-based; how it was run: as §1

T1 sequence (O42275 whole entry): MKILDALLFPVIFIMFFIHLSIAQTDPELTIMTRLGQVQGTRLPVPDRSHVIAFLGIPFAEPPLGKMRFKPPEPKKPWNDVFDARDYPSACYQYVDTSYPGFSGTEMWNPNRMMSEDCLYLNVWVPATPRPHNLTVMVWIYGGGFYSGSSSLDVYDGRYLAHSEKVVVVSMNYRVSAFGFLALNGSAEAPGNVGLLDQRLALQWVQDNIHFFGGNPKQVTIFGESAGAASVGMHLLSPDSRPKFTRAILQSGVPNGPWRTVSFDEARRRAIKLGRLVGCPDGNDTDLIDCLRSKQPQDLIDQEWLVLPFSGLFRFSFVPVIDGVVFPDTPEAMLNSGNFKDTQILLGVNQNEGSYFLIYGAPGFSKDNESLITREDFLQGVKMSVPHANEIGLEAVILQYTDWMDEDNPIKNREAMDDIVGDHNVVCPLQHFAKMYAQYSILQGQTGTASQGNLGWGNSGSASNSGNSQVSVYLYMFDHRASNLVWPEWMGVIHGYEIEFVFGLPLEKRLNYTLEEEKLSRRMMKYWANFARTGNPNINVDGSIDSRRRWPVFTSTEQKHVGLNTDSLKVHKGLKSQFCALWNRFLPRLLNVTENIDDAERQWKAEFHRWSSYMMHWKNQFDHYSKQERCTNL

COc1cc(/C=C/C(=O)OCC2CCN(Cc3ccccc3)CC2)ccc1O
Activity [1]: Active
Activity [2]: Active
Activity [3]: Active
pIC50 [4]: 6.34
Ratio IC50 [5]: 53
pKi [6]: 5.98
pEC50 [7]: 4.31
Activity [8]: 248 nm
Activity [9]: 249 nm
Activity [10]: inactive
Activity [11]: Active
fold change (FC) [12]: 1.4
Activity [13]: Active
Activity [14]: Active
inhibition in vivo at 100 µmol/kg [15]: 40%
Activity [16]: Non-Toxic
Activity [17]: Active
